Values after ≈ are worked out from the molar mass of the structure shown. Active and inactive are the calls of the source. No cut-off for these calls is given here.
Legend:
[1] = tested on: Staphylococcus aureus; test: Antibacterial activity against methicillin resistant Staphylococcus aureus DM9808R by two fold serial dilution method; format: functional
How it was run: (§1)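 Broth microdilution per CLSI guidelines with minor modifications, run in Mueller−Hinton broth; MIC is the lowest concentration giving no visible growth.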

[2] = tested on: Candida albicans; test: Antifungal activity against Candida albicans ATCC11651 after 24 hrs by two fold serial dilution method; format: functional; conditions: ATCC11651, 24 h
How it was run: (§2)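 Candida grown on Sabouraud dextrose agar at 35 °C for 24 h, adjusted to ~5×10^3 CFU/mL. Two-fold dilutions from 100 to 0.78 μg/mL in Sabouraud dextrose broth, incubated at 35 °C for 24 h. MIC is the lowest concentration inhibiting growth by eye and by OD600. CLSI-based with minor modifications.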

[3] = tested on: Candida albicans; test: Fungicidal activity against drug resistant Candida albicans DF2672R at 1 time MIC after 24 hrs by time kill assay; format: functional
How it was run: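 Cells at 10^5–10^6 CFU/mL exposed to 1×, 2×, 4× or 8× MIC at 35 °C. Samples taken at 0.5, 1, 2, 4, 8 and 24 h, serially diluted in PBS and plated on SDA. CFU counted after 24 h at 35 °C; biological replicates.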

[4] = tested on: Candida albicans; test: Antifungal activity against Candida albicans ATCC24433 after 24 hrs by two fold serial dilution method; format: functional; conditions: ATCC24433, 24 h; how it was run: as §2
[5] = tested on: Candida albicans; test: Potency index, ratio of natamycin concentration to compound concentration for antifungal activity against drug resistant Candida albicans DF2672R infected C57BL6 mouse; format: functional
[6] = tested on: Candida albicans; test: Antifungal activity against drug resistant Candida albicans DF2672R after 24 hrs by two fold serial dilution method; format: functional; how it was run: as §2
[7] = tested on: Aspergillus brasiliensis; test: Antifungal activity against Aspergillus brasiliensis TCC16404 after 48 hrs by two fold serial dilution method; format: functional; conditions: TCC16404, 48 h
How it was run: (§3)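 Moulds grown on potato dextrose agar, 30 °C, 4 days; inoculum adjusted to about 5×10^3 CFU/mL. Two-fold serial dilutions in RPMI-1640 broth, 100 to 0.78 μg/mL final, mixed with equal volume of cell suspension; incubated 30 °C, 48 h. MIC = lowest concentration inhibiting growth, judged visually and by OD530.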

[8] = tested on: Candida albicans; test: Synergistic antifungal activity against drug resistant Candida albicans DF2672R after 24 hrs in presence of miconazole by checkerboard assay; format: functional
How it was run: (§4)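 Checkerboard combination of each compound with a second antifungal, following a previously reported procedure. FIC = MIC of A in combination/MIC of A alone + MIC of B in combination/MIC of B alone.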

[9] = tested on: Candida albicans; test: Antifungal activity against Candida albicans ATCC 10231 after 24 hrs by two fold serial dilution method; format: functional; conditions: ATCC 10231, 24 h; how it was run: as §2
[10] = tested on: Fusarium solani; test: Antifungal activity against Fusarium solani 62877 after 48 hrs by two fold serial dilution method; format: functional; conditions: Fusarium solani, 62877, 48 h; how it was run: as §3
[11] = tested on: Lipid bilayer; test: Induction of membrane permiablization in calcein loaded DOPC/DOPE/PI large unilamellar vesicles assessed as calcein leakage at 1:4 compound to lipid ratio after 1 to 2 hrs by fluorescence assay relative to control
How it was run: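 LUVs (DOPC/DOPE/PI 2:1:1 with 15 wt % ergosterol, about 100 nm) made by film hydration and extrusion, loaded with 80 mM calcein in HEPES buffer pH 7.4. Free dye removed by G-50 column. Compound added in 0.5% DMF at 50 μM final phospholipid. Emission read at 520 nm (excitation 490 nm); leakage normalized to 1% Triton X-100.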

[12] = tested on: Staphylococcus aureus; test: Antibacterial activity against methicillin resistant Staphylococcus aureus DM21455 by two fold serial dilution method; format: functional; how it was run: as §1
[13] = tested on: Fusarium solani; test: Antifungal activity against Fusarium solani 52628 after 48 hrs by two fold serial dilution method; format: functional; conditions: Fusarium solani, 52628, 48 h; how it was run: as §3
[14] = Selectivity index, ratio of HC50 for New Zealand white rabbit RBC to MIC for Candida albicans ATCC 10231
[15] = tested on: Candida albicans; test: Induction of membrane permiablization in drug resistant Candida albicans DF2672R at 4 times MIC after 1 to 2 hrs by SYTOX green dye based spectrofluorometric assay; format: functional
How it was run: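 Overnight cultures washed and resuspended in PBS at OD600 0.2, then loaded with 0.3 μM SYTOX Green in the dark. After the signal stabilised, compound in PBS/DMF was added (final DMF 0.5%; 0.5% DMF as control). Fluorescence (ex 504/em 523 nm) followed continuously for 1–2 h; biological replicates.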

[16] = tested on: Candida albicans; test: Synergistic antifungal activity against drug resistant Candida albicans DF2672R after 24 hrs in presence of posaconazole by checkerboard assay; format: functional; how it was run: as §4
[17] = tested on: Candida albicans; test: Antifungal activity against drug resistant Candida albicans DF2672R infected C57BL6 mouse cornea at 0.2% administered topically for every 20 mins during the first hour and every 1 hr during the next 6 hrs by serial dilution method; format: functional
How it was run: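 C57BL6 mice aged 7–8 weeks (19–23 g), immunosuppressed with cyclophosphamide 100 mg/kg ip at 4 days and 1 day before infection and on day 1 after. Left cornea scratched under xylazine/ketamine, then 20 μL of ~5×10^7 CFU/mL yeast in PBS applied. Treatment started 1 day later; PBS served as control; four mice per group. Corneal fungal load counted by serial dilution plating on SDA.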

[18] = tested on: Candida albicans; test: Synergistic antifungal activity against drug resistant Candida albicans DF2672R after 24 hrs in presence of natamycin by checkerboard assay; format: functional; how it was run: as §4
[19] = tested on: Fusarium oxysporum; test: Antifungal activity against Fusarium oxysporum 64530 after 48 hrs by two fold serial dilution method; format: functional; conditions: Fusarium oxysporum, 64530, 48 h; how it was run: as §3
[20] = tested on: Staphylococcus aureus; test: Antibacterial activity against Staphylococcus aureus DM4001R by two fold serial dilution method; format: functional
How it was run: (§5)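 Broth microdilution (CLSI, minor modifications) in Sabouraud dextrose, Mueller−Hinton or RPMI 1640 broth; two-fold serial dilutions of compound from stock to final 100 to 0.78 μg/mL. MIC taken as lowest concentration giving no visible growth.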

[21] = tested on: Fusarium solani; test: Antifungal activity against Fusarium solani 46492 after 48 hrs by two fold serial dilution method; format: functional; conditions: Fusarium solani, 46492, 48 h; how it was run: as §3
[22] = tested on: Fusarium oxysporum; test: Antifungal activity against Fusarium oxysporum MYA3461 after 48 hrs by two fold serial dilution method; format: functional; conditions: MYA3461, 48 h; how it was run: as §3
[23] = Cytotoxicity against human corneal fibroblasts assessed as cell viability at 100 uM after 4 hrs by LDH assay relative to control; format: cell-based, Corneal fibroblast; conditions: read-out: Activity
How it was run: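 LDH release assay on human corneal fibroblasts seeded at 10000 cells per well, exposed to a range of compound concentrations up to 100 μM. 1% Triton X-100 served as positive control and 0.5% DMSO as negative control; biological replicates.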

[24] = tested on: Aspergillus fumigatus; test: Antifungal activity against Aspergillus fumigatus TCC MYA3626 after 48 hrs by two fold serial dilution method; format: functional; conditions: TCC MYA3626, 48 h; how it was run: as §3
[25] = tested on: Candida albicans; test: Synergistic antifungal activity against drug resistant Candida albicans DF2672R after 24 hrs in presence of terbinafine by checkerboard assay; format: functional; how it was run: as §4
[26] = tested on: Bacillus cereus; test: Antibacterial activity against Bacillus cereus ATCC11778 by two fold serial dilution method; format: functional; how it was run: as §5
[27] = tested on: Aspergillus flavus; test: Antifungal activity against Aspergillus flavus TCC MYA3631 after 48 hrs by two fold serial dilution method; format: functional; conditions: TCC MYA3631, 48 h; how it was run: as §3
[28] = tested on: Candida albicans; test: Synergistic antifungal activity against drug resistant Candida albicans DF2672R after 24 hrs in presence of itraconazole by checkerboard assay; format: functional; how it was run: as §4

## COc1c(OCC(O)CNC(=N)N)cc2oc3cc(OCC(O)CNC(=N)N)c(CC=C(C)C)c(O)c3c(=O)c2c1CC=C(C)C (stereo not drawn)
[1]
  MIC: 1.56 to 3.13 µg/mL (≈ 2.43 to 4.88 µM)
[2]
  MIC: 0.78 µg/mL (≈ 1.22 µM)
[3]
  Activity: Active
[4]
  MIC: 0.78 µg/mL (≈ 1.22 µM)
[5]
  Ratio: 25
[6]
  MIC: 0.78 µg/mL (≈ 1.22 µM)
[7]
  MIC: 3.13 µg/mL (≈ 4.88 µM)
[8]
  fractional inhibitory concentration index (FICI): 0.88
[9]
  MIC: 0.78 µg/mL (≈ 1.22 µM)
[10]
  MIC: 3.13 µg/mL (≈ 4.88 µM)
[11]
  Activity: 75.6%
[12]
  MIC: 1.56 to 3.13 µg/mL (≈ 2.43 to 4.88 µM)
[13]
  MIC: 3.13 µg/mL (≈ 4.88 µM)
[14]
  Selectivity Index: 61
[15]
  Activity: Active
[16]
  fractional inhibitory concentration index (FICI): 1.06
[17]
  Activity: 92.8%
[18]
  fractional inhibitory concentration index (FICI): 1.08
[19]
  MIC: 3.13 µg/mL (≈ 4.88 µM)
[20]
  MIC: 1.56 to 3.13 µg/mL (≈ 2.43 to 4.88 µM)
[21]
  MIC: 3.13 µg/mL (≈ 4.88 µM)
[22]
  MIC: 1.56 µg/mL (≈ 2.43 µM)
[23]
  viability at 4 h, 100 µM: 44.4%
[24]
  MIC: 6.25 µg/mL (≈ 9.75 µM)
[25]
  fractional inhibitory concentration index (FICI): 0.44
[26]
  MIC: 1.56 to 3.13 µg/mL (≈ 2.43 to 4.88 µM)
[27]
  MIC: 6.25 µg/mL (≈ 9.75 µM)
[28]
  fractional inhibitory concentration index (FICI): 1.28

Reference: ChEMBL document CHEMBL4028907, “Semisynthesis and Biological Evaluation of Xanthone Amphiphilics as Selective, Highly Potent Antifungal Agents to Combat Fungal Resistance” (J Med Chem, 2017)
